Screening data as filed in PubChem BioAssay.
Apaf1 inhib = inhibitors of human Apaf-1 apoptosome. O14727. reconstituted apoptosome caspase-3 activity, DEVD-Rh110 fluorescence. inhibition, % at 20 µM. hit rate 0.71% among 330,000; active = inhibition of at least 40% at 20 µM;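 note: plate controls were DMSO wells for no effect and DEVD-CHO caspase inhibitor wells for full effect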
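System: reconstituted apoptosome with Apaf-1, cytochrome c, caspase-9, procaspase-3, dATP; Signal: Rh110 fluorescence intensity; Schedule: 30 min compound preincubation, 50 min activation, room temperature; Reagent: cytochrome c trigger plus (Z-DEVD)2-Rh110 caspase-3 substrate.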
Redox H2O2 prof = compounds producing H2O2 with reducing agent – biochemical, NIH compound library profiling, artefact control for MLSCN library redox annotation, primary screen; DTT-dependent redox cycling H2O2, phenol red/HRP absorbance; 100% = 100 µM peroxide control, 0% = buffer; activation, % at 10 µM; hit rate 0.03% among 200,000;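 active = activation of at least 50% relative to the plate's high and low controls in the primary single-dose screen; inactive = activation below 50%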;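 note: compound incubated with DTT at 0.8 mM final as the reducing agent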
SUMO HTRF inh = inhibitors of human SUMOylation (UBC9); HTRF SUMOylation assay, SAE1/SAE2 + UBC9, in vitro; inhibition, % at 35 µM; hit rate 0.36% among 290,000; in the data active = inhibition above about 50%, passing the limit was not always enough
GSTO1 inh = counter-screen for RBBP9 inhibitors: inhibitors of human GSTO1; P78417; recombinant GSTO1, activity-based probe fluorescence polarization; inhibition, % at 5.96 µM; hit rate 1.1% among 300,000;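 active = inhibition above the campaign mean inhibition plus 3 SD, cut at about 35% in these data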;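 note: 0% = GSTO1-1 with DMSO and 100% = wells lacking GSTO1-1 enzyme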
HKDC1 inhibitor = inhibitors of human hexokinase HKDC1. Q2TB90. hit rate 0.16% among 340,000. AID 493160. inhibition, % at 20 µM. recombinant HKDC1, G6PDH/diaphorase resazurin coupled fluorescence;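 active = inhibition above about 35% when tested at 20 µM, limit read from the data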;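 note: plate controls were DMSO wells with enzyme for no effect and DMSO wells lacking enzyme for full effect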
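Test system: HK5 enzyme. Quantity: 5 µg/mL HK5 final. Reagent: glucose and ATP substrates. Schedule: 90 min reaction incubation at room temperature, dark. Technique: resazurin-to-resorufin fluorescence via G6PDH and diaphorase coupling, 525/613 nm. Control set: DMSO wells with and without enzyme mix.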
The depositor's hits bear a star; x = no result shown. Hits are enriched below; roughly 1.4% of the tested compounds scored in any of these assays.

SMILES	Apaf1 inhib	Redox H2O2 prof	SUMO HTRF inh	GSTO1 inh	HKDC1 inhibitor
COc1ccc(CCNC(=O)c2ccc3c(=O)n4c(nc3c2)CCC4)cc1OC	3	x	x	x	3
O=C(/C=C/c1cc[n+](CC(=O)c2ccc3cccc4c3c2CC4)cc1)c1ccc2cccc3c2c1CC3	59*	x	32	25	19
OC(CNCc1ccccc1)Cn1ccc2ccccc21 (configuration not stated)	-8	0	1	3	-10
COc1ccc(C(=O)Nc2ccc(C(=O)NCCc3ccc(OC)c(OC)c3)cc2)cc1	-9	1	60*	2	-8
FC(F)(F)c1cc(CCN2CCNC[C@H]2Cc2cccc3ccccc23)cc(C(F)(F)F)c1	72*	x	x	0	9
CC(C)OC(=O)c1sc2nc(-c3ccccc3)ccc2c1N	3	3	18	2	-1
CCc1ccc2nc(N(CCCN(C)C)C(=O)c3ccc(S(=O)(=O)N(C)C4CCCCC4)cc3)sc2c1	54*	x	17	26	-2
COc1ccc(C(=O)Nc2ccnn2C2CCN(C(=O)C3CCOC3)CC2)cc1 (configuration not stated)	6	x	14	5	-2
Cc1ccc(S(=O)(=O)N2C(=O)CCC2C(=O)O/N=C(\N)c2cccc([N+](=O)[O-])c2)cc1 (configuration not stated)	13	x	4	1	-5
Cc1ccc(-c2cc(-c3ccco3)c(C#N)c(=O)[nH]2)cc1	-3	x	62*	16	11
CC(C)(C)CN1CCNC(=O)C1CC(=O)N1CCN(c2ccccc2)CC1 (configuration not stated)	-15	x	7	8	2
Cn1c(SCC(=O)Nc2ccc3nc(SCC(=O)NC4CC4)sc3c2)nnc1-c1ccccc1	4	0	5	-2	-12
COc1ccc(CN(C)C(=O)c2ccc(Cl)c(S(=O)(=O)NCc3cccnc3)c2)cc1F	7	x	x	x	1
Cc1cc(NC(=O)Cn2c(=O)n(Cc3ccccc3)c(=O)c3ccccc32)no1	2	-2	52*	2	-4
COCCNC(=O)/C(C#N)=C/C=C/c1ccccc1[N+](=O)[O-]	6	0	-14	44*	4
COc1ccc(-c2cc(-c3ccccc3)n3ncnc3n2)cc1	7	0	53*	-4	0
Cc1ccc(S(=O)(=O)N2CCCCC2)cc1NS(=O)(=O)c1ccc(Cl)c(C(=O)O)c1	5	x	x	x	-2
O=C(O)c1ccc(C(=O)C(=O)c2ccccc2)cc1	-6	x	14	5	-1
CC(=O)N(c1cc(C)ccc1C)c1ccccc1[N+](=O)[O-]	x	x	x	x	-5
CC(C)NC(=O)c1sc2nc3c(c(-c4cccs4)c2c1N)CN(C)CC3	39	0	45	-1	-1
O=C(Nc1ccccc1)Nc1ccno1	-7	x	57*	-12	-5
CC(C)CN(C(=O)CSc1nc2ccccc2c(=O)n1C)C1CCS(=O)(=O)C1 (configuration not stated)	0	x	x	x	4
Cc1cccc(N2CCN(C(=O)NC(C)c3ccc(F)c(F)c3)CC2)c1C (configuration not stated)	10	x	10	-4	-5
NC(N)=Nc1cc2ccccc2c2ccccc12	77*	x	86*	-2	x
COc1ccccc1/C=C1/SC(=O)N(CCC(=O)Nc2ccc(S(=O)(=O)Nc3nccs3)cc2)C1=O	15	0	59*	-7	15
SMILES	Apaf1 inhib	Redox H2O2 prof	SUMO HTRF inh	GSTO1 inh	HKDC1 inhibitor
O=C(CSc1nnc(NC(=O)C2CC2)s1)Nc1ccccc1C(F)(F)F	-2	x	-13	-1	-5
COc1cccc(/C=C/c2[nH]c(=O)[nH]c(=O)c2[N+](=O)[O-])c1O	-1	x	19	36*	7
COc1ccc(CCN2CC(C(=O)NCCc3cccnc3)CCC2=O)cc1 (configuration not stated)	-7	x	-3	x	-7
Nc1cc(=O)[nH]c(SCC(=O)Nc2cc(S(=O)(=O)N3CCCCC3)ccc2Cl)n1	13	x	x	x	-4
CNc1cccccc1=S	29	1	17	37*	18
Cc1ccc(S(=O)(=O)N(CC(=O)N(C)C)c2cccc([N+](=O)[O-])c2)cc1	6	0	7	9	-5
COc1cc2c3nnc(-c4ccc(F)cc4)c-3cn(Cc3cccc(F)c3)c2cc1OC	0	3	34	4	7
CC1=NN(c2ccccc2)C(=O)/C1=C\C=C1/N(C)c2ccccc2C1(C)C	26	1	4	72*	-12
O=C(O)c1ccccc1N=Nc1c(O)[nH]c2ccc([N+](=O)[O-])cc12	14	x	24	-4	37*
CN(CC(=O)Nc1ccccc1Cl)C(=O)COC(=O)C1=COCCO1	-1	x	x	-3	7
C/C(=N\NC(=O)c1cc(C2CC2)nc2ccccc12)c1ccc(C)s1	7	2	7	-2	-5
CC1CCCCN1S(=O)(=O)c1cnc(Cl)c(Br)c1 (configuration not stated)	9	-1	0	71*	-6
CCc1nnc(NC(=O)CCN2C(=O)/C(=C/c3cc(OC)c(OC)c(OC)c3)SC2=S)s1	4	x	15	-2	10
O=C(O)C1Nc2c(C(=O)N3CCOCC3)cccc2C2C=CCC12 (configuration not stated)	13	-3	30	36*	11
Cc1cc2nccnc2cc1C	x	x	x	x	-3
N=c1c(S(=O)(=O)c2ccccc2)cc2c(=O)n3ccccc3nc2n1Cc1ccco1	16	1	50*	7	5
COc1ccc(OC)c(C(C(=O)NC2CCCCC2)N(C(=O)c2ccccn2)c2cccnc2)c1 (configuration not stated)	-3	x	4	-5	-6
O=C1CCN(Cc2ccccc2)C=C1c1ccc(C(F)(F)F)cc1	10	x	x	x	0
CCOc1ncccc1C(=O)Nc1cc(S(=O)(=O)N2CCCCCC2)ccc1OC	-2	x	x	x	0
C=CCNC(=S)NNc1nc2sc3c(c2c(=O)[nH]1)CC(C)(C)OC3	-6	x	-9	19	1
Cc1ccc(-c2cc(-c3ccco3)c3c(N)c(C(=O)NN)oc3n2)cc1	30	x	55*	29	5
N#Cc1c(SCC(=O)Nc2ccc(C(F)(F)F)cc2)sc2c(O)cc(=O)[nH]c12	-3	x	8	15	-7
Cc1c(N=Nc2c(-c3ccc([N+](=O)[O-])cc3)[nH]n(C(N)=S)c2=O)cccc1[N+](=O)[O-]	x	0	69*	x	5
COc1cc2ccccc2nn1	-6	x	23	4	-3
CC(=O)NC(c1ccc(C(C)C)cc1)c1ccc2cccnc2c1O (configuration not stated)	-2	x	56*	1	-23
CCC(CC)C(=O)OCC(=O)NC12CC3CC(CC(C3)C1)C2	-11	0	-1	37*	-7
O=C1N/C(=N/N=C/c2ccc(O)cc2)SC1Cc1ccccc1 (configuration not stated)	-10	x	16	-3	-6
CC(=O)N1c2c(cc(Br)cc2S(=O)(=O)NCc2ccc3c(c2)OCO3)CC1C (configuration not stated)	2	0	92*	10	-1
CC(=O)C[C@H](O)CC(=O)[C@@H]1OC(=O)CCCCCc2ccccc21	-14	x	x	x	-4
